Experimental data from different studies.
Lines come from different studies, so protocols differ.
Matrix: plasma

COc1ccc2c(c1)CN(C(=O)CCN1CCC(Cc3ccccc3)CC1)CC[S@@+]2[O-] — AUC(0-t) (male human; intravenous; 0.05 mg/kg; healthy volunteers): 241 ng·h/mL
CC(=O)N(C)[C@H]1CCN(C(=O)c2cnc3c(c2)C[C@](C)(c2ccc(F)cc2)N3)C1 — AUC(0-t) (male human; oral; 15 mg; multiple doses, once daily): 1.88 µM·h
C[C@@H](Oc1ccc(S(C)(=O)=O)cc1C(=O)N1C[C@@H]2C[C@]2(c2cc(C(F)(F)F)on2)C1)C(F)(F)F — AUC(0-t) (human; oral; 10 mg; single dose, fasted): 1.61 µM·h
CC(C)n1c(C2CCNCC2)nc2c([N+](=O)[O-])c(Br)c(Br)cc21 — AUC(0-t) (human; oral; 25 mg; patients): 152 ng·h/mL
OC[C@H]1O[C@@H](c2cc(Cc3ccc(C4CC4)cc3)c(Cl)c3c2CCO3)[C@H](O)[C@@H](O)[C@@H]1O — AUC(0-t) (human; oral; 0.3 mg; single dose, fasted): 26.5 ng·h/mL
COc1ccc(-c2c(Nc3ccccn3)[nH]c3c(C4=CCCCC4)c(-c4ccccc4)nn3c2=O)cc1 — AUC(0-t) (human; oral; 100 mg once daily; multiple doses, steady state, patients): 66300 ng·h/mL
CC(=O)O[C@H]1C(=O)[C@@]2(C)[C@H]([C@H](OC(=O)c3ccccc3)[C@]3(O)C[C@H](OC(=O)[C@H](O)[C@@H](NC(=O)c4ccccc4)c4ccccc4)C(C)=C1C3(C)C)[C@]1(OC(C)=O)CO[C@@H]1C[C@@H]2O — AUC(0-t) (human; intravenous; 80 mg/m²): 3.25 µM·h
CC1(C)CC[C@]2(NC(=O)C(C)(F)F)CC[C@]3(C)[C@H](C(=O)C=C4[C@@]5(C)C=C(C#N)C(=O)C(C)(C)[C@@H]5CC[C@]43C)[C@@H]2C1 — AUC(0-t) (human; oral; 150 mg; single dose): 1730 ng·h/mL
